Published values of several laboratories.
Lines come from different studies, so protocols differ.
Organism: Plasmodium falciparum
Read-out: parasite growth
Technique: SYBR Green

For CCN(CC)CCCC(C)Nc1ccnc2cc(Cl)ccc12 (centres unmarked), the IC50 was 354 nM (MDR, TM90; 72 h, drug-resistant strain, blood stage).
For C[N+]1=C2C=C(N)C(=O)c3[nH]cc(c32)CC1, the IC50 was 196 nM (3D7; blood stage).
With CCN(CC)CCCC(C)Nc1ccnc2cc(Cl)ccc12 (centres unmarked) the IC50 was 848 nM (DD2; drug-resistant strain, blood stage).
For COCC(=O)N1CCC[C@H](C(=O)NCc2nc(-c3ccc(C#N)cc3)cs2)C1, the EC50 was 18 nM (DD2; 72 h, blood stage).
The IC50 of Cn1cc2c3c1C(=O)C(N)=CC3=NCC2 is reported as 5770 nM (W2; blood stage).
The IC50 of O[C@H](CN[C@H](COCC1CC1)Cc1ccccc1)c1cc(Cl)cc2c1-c1ccc(Cl)cc1C2 is reported as 2.8 nM (W2; 48 h, drug-resistant strain, blood stage).
For O=C1c2[nH]cc3c2C(=NCC3)c2c(-c3ccc(O)cc3)c[nH]c21, the IC50 was 2090 nM (3D7; blood stage).
O=Cc1cn(Cc2cn(-c3ccnc4cc(Cl)ccc34)nn2)c2ccccc12 gave an inhibition of 24.5% (3D7; 10 µM, blood stage).
C[C@@H]1CC[C@H]2[C@@H](C)C(=O)O[C@@H]3O[C@@]4(C)CC[C@@H]1[C@]32OO4 gave an EC50 of 14 nM (72 h).
For CC(O)(CS(=O)(=O)c1ccc(F)cc1)C(=O)Nc1ccc(C#N)c(C(F)(F)F)c1 (centres unmarked), the IC50 was greater than 10000 nM (DD2; 48 h, drug-resistant strain, blood stage).
O[C@@H](CNCCN1CCN(C(c2ccccc2)c2ccccc2)CC1)c1cc(Cl)cc2c1-c1ccc(Cl)cc1C2 gave an IC50 of 13 nM (W2; 48 h, drug-resistant strain, blood stage).
The IC50 of O=C1C=C2NCCc3c[nH]c(c32)C1=O is reported as 29600 nM (3D7; blood stage).
For O[C@H](CN1CCN(C(c2ccccc2)c2ccccc2)CC1)c1cc(Cl)cc2c1-c1ccc(Cl)cc1C2, the IC50 was 70.2 nM (W2; 48 h, drug-resistant strain, blood stage).
CCOCC(=O)N1CCC[C@H](C(=O)NCc2nc(-c3ccc(C#N)cc3)cs2)C1 gave an EC50 of 6.2 nM (DD2; blood stage).
CCCCCCNC[C@@H](O)c1cc(Cl)cc2c1-c1ccc(Cl)cc1C2 has an IC50 of 6.5 nM (W2; 48 h, drug-resistant strain, blood stage).
C[N+]1=C2C=C(NCCc3ccc(O)cc3)C(=O)c3[nH]cc(c32)CC1 has an IC50 of 32.3 nM (W2; blood stage).
CCCCCCCNCC(O)c1cc(Cl)cc2c1-c1ccc(Cl)cc1C2 (racemic) has an IC50 of 18.6 nM (W2; 48 h, drug-resistant strain, blood stage).
With COCC(=O)N1CCC[C@H](C(=O)NCc2nc(-c3ccccc3)cs2)C1 the EC50 was 69 nM (DD2; 72 h, blood stage).
CCCCCNC[C@H](O)c1cc(Cl)cc2c1-c1ccc(Cl)cc1C2 has an IC50 of 3.7 nM (W2; 48 h, drug-resistant strain, blood stage).
COc1ccc(C2CC3=C(C(=O)O2)C(c2ccccc2Cl)C(C(=O)OC(C)(C)C)=C(C)N3)cc1OC (mixture of isomers) has an EC50 of greater than 13000 nM (3D7; 72 h, blood stage).
